Laboratory results reported in ChEMBL document CHEMBL5058577, “EUbOPEN Chemogenomics Library 2 (Multiplex)” (2022).

Tested on: HEK-293T
Assay: Multiplex assay against HEK293T
Type: toxicity, cell-based
Conditions: human
How it was run: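 Compound was added to live cells that had been stained at seeding with Hoechst33342, BioTracker Green Microtubule Cytoskeleton Dye, MitoTracker Red and Annexin V Alexa Fluor 680, and imaging followed on a CQ1 microscope at 37°C and 5% CO2. CellPathfinder machine-learning gating divided cells into Hoechst high-intensity objects or normal cells, normal cells into healthy, pyknosed or fragmented nuclei, and pyknosed cells into mitotic or apoptotic. Tubulin, mitochondrial-mass and membrane-permeability phenotypes are per cents of healthy-nucleus cells.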

[1] = 12 h, 1 µM, compound concentration 1 uM, replicate 1
[2] = 12 h, 1 µM, compound concentration 1 uM, replicate 2
[3] = 12 h, 10 µM, compound concentration 10 uM, replicate 1
[4] = 12 h, 10 µM, compound concentration 10 uM, replicate 2
[5] = 24 h, 1 µM, compound concentration 1 uM, replicate 1
[6] = 24 h, 1 µM, compound concentration 1 uM, replicate 2
[7] = 24 h, 10 µM, compound concentration 10 uM, replicate 1
[8] = 24 h, 10 µM, compound concentration 10 uM, replicate 2
[9] = 48 h, 1 µM, compound concentration 1 uM, replicate 1
[10] = 48 h, 1 µM, compound concentration 1 uM, replicate 2
[11] = 48 h, 10 µM, compound concentration 10 uM, replicate 1
[12] = 48 h, 10 µM, compound concentration 10 uM, replicate 2

SMILES: N#Cc1c(N)nc(SCc2csc(-c3ccc(Cl)cc3)n2)c(C#N)c1-c1ccc(OCCO)cc1 [CAPADENOSON]
- Population Apoptotic (%) [1]: 36%
- Population Fragmented Nuclei (%) [1]: 6%
- Population Healthy Nuclei (%) [1]: 79%
- Population Hoechst High Intensity Objects (%) [1]: 8%
- Population Membrane Permeable-Phenotype (%) [1]: 0%
- Population Mitochondria Different-Phenotype (%) [1]: 59%
- Population Mitotic Cells (%) [1]: 63%
- Population Normal (%) [1]: 91%
- Population Pyknosed Nuclei (%) [1]: 13%
- Population Tubulin-Different-Phenotype (%) [1]: 44%
- Total Cell Count [1]: 373
- Population Apoptotic (%) [2]: 54%
- Population Healthy Nuclei (%) [2]: 80%
- Population Hoechst High Intensity Objects (%) [2]: 4%
- Population Mitochondria Different-Phenotype (%) [2]: 60%
- Population Mitotic Cells (%) [2]: 45%
- Population Normal (%) [2]: 95%
- Population Pyknosed Nuclei (%) [2]: 12%
- Population Tubulin-Different-Phenotype (%) [2]: 34%
- Total Cell Count [2]: 375
- Population Apoptotic (%) [3]: 57%
- Population Fragmented Nuclei (%) [3]: 7%
- Population Healthy Nuclei (%) [3]: 75%
- Population Hoechst High Intensity Objects (%) [3]: 12%
- Population Membrane Permeable-Phenotype (%) [3]: 0%
- Population Mitochondria Different-Phenotype (%) [3]: 82%
- Population Mitotic Cells (%) [3]: 42%
- Population Normal (%) [3]: 87%
- Population Pyknosed Nuclei (%) [3]: 17%
- Population Tubulin-Different-Phenotype (%) [3]: 62%
- Total Cell Count [3]: 307
- Population Apoptotic (%) [4]: 70%
- Population Fragmented Nuclei (%) [4]: 6%
- Population Healthy Nuclei (%) [4]: 73%
- Population Hoechst High Intensity Objects (%) [4]: 14%
- Population Membrane Permeable-Phenotype (%) [4]: 1%
- Population Mitochondria Different-Phenotype (%) [4]: 85%
- Population Mitotic Cells (%) [4]: 29%
- Population Normal (%) [4]: 85%
- Population Pyknosed Nuclei (%) [4]: 20%
- Population Tubulin-Different-Phenotype (%) [4]: 63%
- Total Cell Count [4]: 388
- Population Apoptotic (%) [5]: 36%
- Population Fragmented Nuclei (%) [5]: 5%
- Population Healthy Nuclei (%) [5]: 76%
- Population Hoechst High Intensity Objects (%) [5]: 6%
- Population Membrane Permeable-Phenotype (%) [5]: 2%
- Population Mitochondria Different-Phenotype (%) [5]: 38%
- Population Mitotic Cells (%) [5]: 63%
- Population Normal (%) [5]: 93%
- Population Pyknosed Nuclei (%) [5]: 17%
- Population Tubulin-Different-Phenotype (%) [5]: 34%
- Total Cell Count [5]: 450
- Population Apoptotic (%) [6]: 37%
- Population Fragmented Nuclei (%) [6]: 7%
- Population Healthy Nuclei (%) [6]: 79%
- Population Hoechst High Intensity Objects (%) [6]: 4%
- Population Membrane Permeable-Phenotype (%) [6]: 0%
- Population Mitochondria Different-Phenotype (%) [6]: 44%
- Population Mitotic Cells (%) [6]: 62%
- Population Normal (%) [6]: 95%
- Population Pyknosed Nuclei (%) [6]: 12%
- Population Tubulin-Different-Phenotype (%) [6]: 23%
- Total Cell Count [6]: 456
- Population Apoptotic (%) [7]: 65%
- Population Fragmented Nuclei (%) [7]: 8%
- Population Healthy Nuclei (%) [7]: 68%
- Population Hoechst High Intensity Objects (%) [7]: 14%
- Population Membrane Permeable-Phenotype (%) [7]: 0%
- Population Mitochondria Different-Phenotype (%) [7]: 94%
- Population Mitotic Cells (%) [7]: 34%
- Population Normal (%) [7]: 85%
- Population Pyknosed Nuclei (%) [7]: 22%
- Population Tubulin-Different-Phenotype (%) [7]: 62%
- Total Cell Count [7]: 319
- Population Apoptotic (%) [8]: 73%
- Population Fragmented Nuclei (%) [8]: 4%
- Population Hoechst High Intensity Objects (%) [8]: 13%
- Population Mitochondria Different-Phenotype (%) [8]: 89%
- Population Mitotic Cells (%) [8]: 26%
- Population Normal (%) [8]: 86%
- Population Pyknosed Nuclei (%) [8]: 26%
- Population Tubulin-Different-Phenotype (%) [8]: 61%
- Total Cell Count [8]: 391
- Population Apoptotic (%) [9]: 31%
- Population Fragmented Nuclei (%) [9]: 10%
- Population Healthy Nuclei (%) [9]: 79%
- Population Hoechst High Intensity Objects (%) [9]: 4%
- Population Membrane Permeable-Phenotype (%) [9]: 1%
- Population Mitochondria Different-Phenotype (%) [9]: 32%
- Population Mitotic Cells (%) [9]: 68%
- Population Normal (%) [9]: 95%
- Population Pyknosed Nuclei (%) [9]: 10%
- Population Tubulin-Different-Phenotype (%) [9]: 23%
- Total Cell Count [9]: 621
- Population Apoptotic (%) [10]: 32%
- Population Fragmented Nuclei (%) [10]: 11%
- Population Healthy Nuclei (%) [10]: 80%
- Population Hoechst High Intensity Objects (%) [10]: 3%
- Population Membrane Permeable-Phenotype (%) [10]: 2%
- Population Mitochondria Different-Phenotype (%) [10]: 23%
- Population Mitotic Cells (%) [10]: 67%
- Population Normal (%) [10]: 96%
- Population Pyknosed Nuclei (%) [10]: 8%
- Population Tubulin-Different-Phenotype (%) [10]: 18%
- Total Cell Count [10]: 787
- Population Apoptotic (%) [11]: 66%
- Population Fragmented Nuclei (%) [11]: 11%
- Population Healthy Nuclei (%) [11]: 68%
- Population Hoechst High Intensity Objects (%) [11]: 12%
- Population Membrane Permeable-Phenotype (%) [11]: 0%
- Population Mitochondria Different-Phenotype (%) [11]: 89%
- Population Mitotic Cells (%) [11]: 33%
- Population Normal (%) [11]: 87%
- Population Pyknosed Nuclei (%) [11]: 20%
- Population Tubulin-Different-Phenotype (%) [11]: 67%
- Total Cell Count [11]: 406
- Population Apoptotic (%) [12]: 63%
- Population Fragmented Nuclei (%) [12]: 12%
- Population Healthy Nuclei (%) [12]: 73%
- Population Hoechst High Intensity Objects (%) [12]: 10%
- Population Mitochondria Different-Phenotype (%) [12]: 88%
- Population Mitotic Cells (%) [12]: 36%
- Population Normal (%) [12]: 89%
- Population Pyknosed Nuclei (%) [12]: 14%
- Population Tubulin-Different-Phenotype (%) [12]: 64%
- Total Cell Count [12]: 423
